Measured values published in ChEMBL document CHEMBL2401665, “Design, synthesis and biological studies of novel tubulin inhibitors” (Bioorg Med Chem Lett, 2013).

Columns and labels:
MDA-MB-231 = test: Cytotoxicity against hormone-independent human MDA-MB-231 cells assessed as growth inhibition by MTS assay; type: functional, cell-based
Outline: (§1)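 Cells seeded at 2,500 per well and exposed to a range of compound concentrations. Read-out is the MTS assay […]. IC50 is the mean of 3 independent experiments, each run in triplicate.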

PC-3 = test: Cytotoxicity against hormone-independent human PC3 cells assessed as growth inhibition by MTS assay; type: functional, cell-based; outline: as §1
Tubulin = Tubulin (Sus scrofa, UniProt P02554+P02550); test: Inhibition of porcine brain tubulin polymerization

IC50 (Tubulin)	Compound	IC50 (MDA-MB-231)	IC50 (PC-3)
–	COc1ccc2c(c1)oc(=O)n2C(=O)c1cc(OC)c(OC)c(OC)c1	> 20000 nM	> 20000 nM
16.4 µM	COc1ccc2c(c1)[nH]c(=O)n2Cc1cc(OC)c(OC)c(OC)c1	52.8 nM	44.2 nM
–	COc1ccc2c(c1)NC(=O)/C2=C/c1cc(OC)c(OC)c(OC)c1	0.88 nM	–
ND(Insoluble)	COc1ccc2c(c1)C(=O)C(=O)N2Cc1cc(OC)c(OC)c(OC)c1	935 nM	318 nM
> 40 µM	COc1ccc2c(c1)oc(=O)n2Cc1cc(OC)c(OC)c(OC)c1	4520 nM	4490 nM
31.2 µM	COc1ccc2c(c1)CC(=O)N2Cc1cc(OC)c(OC)c(OC)c1	193 nM	165 nM
19.14 µM	COc1ccc2c(c1)[nH]c(=O)n2C(=O)c1cc(OC)c(OC)c(OC)c1	108 nM	126 nM
> 40 µM	COc1ccc2c(c1)n(C)c(=O)n2Cc1cc(OC)c(OC)c(OC)c1	3030 nM	555 nM
